Measurements taken from ChEMBL document CHEMBL3861962 (Eur J Med Chem, 2016).

What was measured:
[1] = Metabolic stability in human liver microsomes assessed as parent compound remaining at 5 uM in presence of NADPH after 30 mins by LC-MS/MS analysis; assay type: ADME; conditions: read-out: Stability
Method in brief: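 Pooled human liver microsomes in 100 mM potassium phosphate, pH 7.4, with test compound at 5 μM final. Reaction started with 1 mM NADPH (final) and run at 37 °C in a shaking water bath for 0, 15 and 30 min. Stopped with an equal volume of ice-cold acetonitrile containing 0.6 μM labetalol as internal standard. Protein was spun out and the supernatant analysed by LC-MS/MS. Blank had no compound.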

Cytochrome P450 2C9 = Cytochrome P450 2C9 (Homo sapiens, UniProt P11712); assay: Drug metabolism assessed as human recombinant CYP2C9-mediated metabolite formation by measuring parent compound remaining at 5 uM in presence of NADPH after 30 mins by LC-MS/MS analysis; assay type: ADME; conditions: recombinant enzyme, 0.5 h
Method in brief: (§1)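 Substrate at 5 μM final in 100 mM potassium phosphate, pH 7.4, incubated with human liver microsomes or baculovirus-expressed recombinant CYP3A4, 2D6 or 2C9. Reaction started with 1 mM NADPH and run 0, 15 and 30 min at 37 °C. Stopped with ice-cold acetonitrile containing labetalol internal standard, then centrifuged. Supernatant analysed by LC-MS/MS on a C18 column at 40 °C. Blank was enzyme without substrate.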

[2] = Retention time of the compound; assay type: physicochemical
Cytochrome P450 2D6 = Cytochrome P450 2D6 (Homo sapiens, UniProt P10635); assay: Drug metabolism assessed as human recombinant CYP2D6-mediated metabolite formation by measuring parent compound remaining at 5 uM in presence of NADPH after 30 mins by LC-MS/MS analysis; assay type: ADME; conditions: recombinant enzyme, 0.5 h; method in brief: as §1
[3] = Cytotoxicity against CHOK1 cells assessed as decrease in cell viability after 24 hrs by MTT assay; assay type: toxicity, cell-based, Cricetulus griseus; conditions: Chinese hamster, CHO-K1 cells
Method in brief: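 CHO-k1 cells grown in phenol-red-free DMEM/F-12 with 10% FBS, seeded at 20,000 cells/well and allowed to attach overnight. Exposure was 24 h to 0.1–200 μM, with DMSO as vehicle control. MTT at 1 mg/mL for 3 h at 37 °C, formazan dissolved in DMSO, absorbance read at 570 nm. Data given as % OD of vehicle control; IC50 taken from dose–response curve fits.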

[4] = target: T1, Endothelin-1 receptor (Homo sapiens) (UniProt P25101); assay: Agonist activity at ETA receptor in human SKNMC cells assessed as induction of Ca2+ mobilization at 1 nM by fluorimetric method relative to control; assay type: functional, cell-based; conditions: SK-N-MC
T1 sequence (whole entry): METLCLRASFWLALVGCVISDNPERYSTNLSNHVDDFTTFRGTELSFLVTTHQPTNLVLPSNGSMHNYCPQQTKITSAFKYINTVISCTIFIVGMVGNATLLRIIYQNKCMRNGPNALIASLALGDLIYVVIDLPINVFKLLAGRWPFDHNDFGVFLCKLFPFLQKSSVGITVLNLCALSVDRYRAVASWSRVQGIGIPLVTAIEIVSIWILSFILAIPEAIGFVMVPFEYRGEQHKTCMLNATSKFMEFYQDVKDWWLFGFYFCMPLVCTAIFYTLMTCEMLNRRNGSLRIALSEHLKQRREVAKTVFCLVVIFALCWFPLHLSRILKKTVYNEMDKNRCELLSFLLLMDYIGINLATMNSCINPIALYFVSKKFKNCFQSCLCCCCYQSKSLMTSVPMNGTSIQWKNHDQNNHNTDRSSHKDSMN
Method in brief: (§2)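 ETA functional assay run by Cerep in human neuroblastoma SK-N-MC cells at 22 °C with fluorimetric read-out. Test solutions were 1, 10, 100 and 1000 nM. Agonist response is given as % of the control response to 100 nM endothelin-1. For antagonist mode, inhibition is given as % of the control endothelin-1 agonist response, with BQ-123 as reference antagonist.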

[5] = target: T1, Endothelin-1 receptor (Homo sapiens); assay: Agonist activity at ETA receptor in human SKNMC cells assessed as induction of Ca2+ mobilization at 10 nM by fluorimetric method relative to control; assay type: functional, cell-based; conditions: SK-N-MC; method in brief: as §2
[6] = target: T1, Endothelin-1 receptor (Homo sapiens); assay: Agonist activity at ETA receptor in human SKNMC cells assessed as induction of Ca2+ mobilization at 100 nM by fluorimetric method relative to control; assay type: functional, cell-based; conditions: SK-N-MC; method in brief: as §2
[7] = target: T2, Endothelin receptor type B (Homo sapiens) (UniProt P24530); assay: Agonist activity at human recombinant ETB receptor expressed in CHOK1 cells assessed as induction of Ca2+ mobilization at 1 nM by fluorimetric method relative to control; assay type: functional, cell-based; conditions: CHO-K1
T2 sequence (whole entry): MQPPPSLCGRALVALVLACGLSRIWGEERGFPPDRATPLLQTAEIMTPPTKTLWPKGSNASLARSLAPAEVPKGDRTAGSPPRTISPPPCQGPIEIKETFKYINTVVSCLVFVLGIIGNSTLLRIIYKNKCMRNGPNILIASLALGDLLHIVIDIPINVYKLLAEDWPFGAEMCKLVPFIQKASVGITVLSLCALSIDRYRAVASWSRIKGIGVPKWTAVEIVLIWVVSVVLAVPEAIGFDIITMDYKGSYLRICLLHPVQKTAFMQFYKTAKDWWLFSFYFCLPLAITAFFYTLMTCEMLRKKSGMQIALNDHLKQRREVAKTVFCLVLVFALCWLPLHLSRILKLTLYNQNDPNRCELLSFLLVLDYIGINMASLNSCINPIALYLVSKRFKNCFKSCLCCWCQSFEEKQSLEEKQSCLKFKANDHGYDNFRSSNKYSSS
Method in brief: as §2, with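 “ETB” for “ETA”, “recombinant CHO-k1” for “neuroblastoma SK-N-MC”, “BQ-788” for “BQ-123”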

[8] = target: T2, Endothelin receptor type B (Homo sapiens); assay: Agonist activity at human recombinant ETB receptor expressed in CHOK1 cells assessed as induction of Ca2+ mobilization at 100 nM by fluorimetric method relative to control; assay type: functional, cell-based; conditions: CHO-K1
Method in brief: as §2, with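 “ETB” for “ETA”, “recombinant CHO-k1” for “neuroblastoma SK-N-MC”, “BQ-788” for “BQ-123”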

[9] = target: T1, Endothelin-1 receptor (Homo sapiens); assay: Antagonist activity at ETA receptor in human SKNMC cells assessed as inhibition of endothelin-1-mediated Ca2+ mobilization at 1 nM by fluorimetric method relative to control; assay type: functional, cell-based; conditions: SK-N-MC; method in brief: as §2
[10] = target: T1, Endothelin-1 receptor (Homo sapiens); assay: Antagonist activity at ETA receptor in human SKNMC cells assessed as inhibition of endothelin-1-mediated Ca2+ mobilization at 10 nM by fluorimetric method relative to control; assay type: functional, cell-based; conditions: SK-N-MC; method in brief: as §2
[11] = target: T1, Endothelin-1 receptor (Homo sapiens); assay: Antagonist activity at ETA receptor in human SKNMC cells assessed as inhibition of endothelin-1-mediated Ca2+ mobilization at 100 nM by fluorimetric method relative to control; assay type: functional, cell-based; conditions: SK-N-MC; method in brief: as §2
[12] = target: T2, Endothelin receptor type B (Homo sapiens); assay: Antagonist activity at human recombinant ETB expressed in CHOK1 cells assessed as inhibition of endothelin-1-mediated Ca2+ mobilization at 10 nM by fluorimetric method relative to control; assay type: functional, cell-based; conditions: CHO-K1
Method in brief: as §2, with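 “ETB” for “ETA”, “recombinant CHO-k1” for “neuroblastoma SK-N-MC”, “BQ-788” for “BQ-123”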

[13] = target: T2, Endothelin receptor type B (Homo sapiens); assay: Antagonist activity at human recombinant ETB expressed in CHOK1 cells assessed as inhibition of endothelin-1-mediated Ca2+ mobilization at 100 nM by fluorimetric method relative to control; assay type: functional, cell-based; conditions: CHO-K1
Method in brief: as §2, with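 “ETB” for “ETA”, “recombinant CHO-k1” for “neuroblastoma SK-N-MC”, “BQ-788” for “BQ-123”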

Endothelin-1 receptor = target: T3, Endothelin-1 receptor (Homo sapiens, UniProt P25101); assay: Antagonist activity at ETA receptor in human SKNMC cells assessed as inhibition of endothelin-1-induced Ca2+ mobilization by fluorimetric method
T3 sequence (P25101 whole entry): T1 sequence (whole entry)

Sequence of Cytochrome P450 2D6 (P10635 whole entry): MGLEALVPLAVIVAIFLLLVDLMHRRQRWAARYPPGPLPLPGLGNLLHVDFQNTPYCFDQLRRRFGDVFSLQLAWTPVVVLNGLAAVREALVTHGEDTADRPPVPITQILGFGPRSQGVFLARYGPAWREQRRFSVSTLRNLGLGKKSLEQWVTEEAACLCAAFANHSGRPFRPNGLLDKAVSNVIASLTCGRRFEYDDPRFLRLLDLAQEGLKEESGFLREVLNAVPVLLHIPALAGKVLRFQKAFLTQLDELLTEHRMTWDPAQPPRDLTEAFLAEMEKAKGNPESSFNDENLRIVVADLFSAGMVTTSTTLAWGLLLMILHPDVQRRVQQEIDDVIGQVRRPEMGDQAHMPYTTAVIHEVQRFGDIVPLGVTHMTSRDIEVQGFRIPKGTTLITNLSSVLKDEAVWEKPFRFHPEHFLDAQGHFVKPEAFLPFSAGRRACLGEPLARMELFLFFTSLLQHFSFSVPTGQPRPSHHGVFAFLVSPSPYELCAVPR
Sequence of Cytochrome P450 2C9 (P11712 whole entry): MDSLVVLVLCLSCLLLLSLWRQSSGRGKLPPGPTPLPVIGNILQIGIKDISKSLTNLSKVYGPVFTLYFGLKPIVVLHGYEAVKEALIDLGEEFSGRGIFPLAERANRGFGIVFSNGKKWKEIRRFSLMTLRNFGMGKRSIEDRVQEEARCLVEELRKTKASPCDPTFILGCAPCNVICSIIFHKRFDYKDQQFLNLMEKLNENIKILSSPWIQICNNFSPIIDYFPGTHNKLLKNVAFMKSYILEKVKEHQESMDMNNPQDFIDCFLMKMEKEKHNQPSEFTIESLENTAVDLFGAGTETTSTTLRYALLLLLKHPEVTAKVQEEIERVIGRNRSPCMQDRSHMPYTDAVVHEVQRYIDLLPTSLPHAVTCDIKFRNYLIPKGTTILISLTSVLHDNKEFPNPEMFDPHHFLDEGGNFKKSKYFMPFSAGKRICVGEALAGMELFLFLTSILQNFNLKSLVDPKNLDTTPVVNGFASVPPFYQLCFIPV

| remaining at 0.5 h, 5 µM [1] [%] | Stability (Cytochrome P450 2C9) [%] | Retention_time [2] [min] | Stability (Cytochrome P450 2D6) [%] | Activity [4] [%] | Activity [5] [%] | Activity [6] [%] | Activity [7] [%] | Activity [8] [%] | inhibition [9] [%] | inhibition [10] [%] | inhibition [11] [%] | inhibition [12] [%] | inhibition [13] [%] | IC50 (Endothelin-1 receptor) [µM] | SMILES | IC50 at 24 h [3] [µM] |
| --- | --- | --- | --- | --- | --- | --- | --- | --- | --- | --- | --- | --- | --- | --- | --- | --- |
| 99 | 100 | 5.6 | > 99 | 0 | -1 | -1 | 0 | -1 | -5 | 20 | 55 | 16 | 8 | 0.0754 | COc1ccccc1Oc1c(NS(=O)(=O)c2ccc(C(F)(C(F)(F)F)C(F)(F)F)cc2)nc(-c2ncccn2)nc1OCCO | 159 |
| 73.9 | 100 | 5.48 | > 99 | 0 | 0 | 0 | 0 | 0 | -1 | 13 | 26 | 5 | 11 | 693 | COc1ccccc1Oc1c(NS(=O)(=O)c2ccc(C(OC)(C(F)(F)F)C(F)(F)F)cc2)nc(-c2ncccn2)nc1OCCO | 153 |
